# APP 5'UTR act – activates APP 5'UTR luciferase reporter; SH-SY5Y APP 5'UTR luciferase reporter, luminescence; zero percent = DMSO vehicle wells; activation, % at 2 µM; 190,000 compounds, 1% hits; AID 1276;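 active means activation above a set limit, based on mean plus 3 SD of controls, cut at about 140% in these data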
# STAT3 blocker – inhibitors of IL-6 induced STAT3 signaling; U3A cells, IL-6 STAT3-luciferase reporter, luminescence; host cell line lacks STAT1; inhibition, % at 5.5 µM; 190,000 compounds, 0.89% hits; AID 862;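 active means inhibition above the mean inhibition across all screened compounds plus 3 SD, cut at about 44% in these data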;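 further: 0% = DMSO only wells and 100% = 100 µM nifuroxazide control wells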
# STAT3 act – STAT3 signaling activation; U3A cells, IL-6 STAT3-luciferase reporter, luminescence; 100% = signal with IL-6 EC80 alone; activation (% of control), % at 5.6 µM; 190,000 compounds, 0.91% hits;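 active means activation above the screen-wide mean of compound activation plus 3 SD, cut at about 130% in these data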;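 further: 0% = background luminescence of wells with medium and substrate only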
#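 system = STAT3-luciferase reporter U3A cells | reagent = IL-6 stimulus at 33 ng/mL final | timing = 1 h compound pre-exposure, 6 h IL-6 stimulation, 37 °C | measured by = luminescence | evaluation = % activation versus median of IL-6-stimulated wells | control set = IL-6-only wells as 100% reference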
# STAT1 activator – activators of IFN-gamma induced STAT1 signaling; NIH 3T3 STAT1-luciferase reporter, luminescence; 100% = IFN-gamma alone, no compound; 200,000 compounds, 2.6% hits; activation (% of control), % at 5.5 µM; AID 932;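 active means activation above the screen-wide mean activation plus 3 SD, cut at about 130% in these data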;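 further: raw ratio to IFN-gamma control signal so 100% means no change and 0% no light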
# STAT1 blocker – inhibitors of IFN-gamma induced STAT1 signaling | inhibition, % at 5.5 µM | 200,000 compounds, 0.35% hits | AID 920 | NIH 3T3 STAT1-luciferase reporter, luminescence;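 active means inhibition above a set limit, the mean inhibition across all tested compounds plus 3 SD, cut at about 34% in these data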;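 further: 0% = IFN-gamma with DMSO and 100% = IFN-gamma with 300 µM nifuroxazide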
# NF-kB expr up – compounds increasing NF-kB expression in human neuronal cells | fold change at 12.5 µM | NF-kB reporter expression; active compounds read high | 190,000 compounds, 1.6% hits; in the data active means fold change above about 3.3
# * marks the source's active call; other numbers are inactive results; . = not tested or not shown. Only some compounds are listed: those with a hit (about 5.1% of all), similar ones and a draw of the others.
SMILES,APP 5'UTR act,STAT3 blocker,STAT3 act,STAT1 activator,STAT1 blocker,NF-kB expr up
COc1cccc2c1C(=O)c1c(O)c3c(c(O)c1C2=O)C[C@@](O)(C(=O)CO)C[C@@H]3O[C@H]1C[C@H](N)[C@H](O)[C@H](C)O1,-95,-45,142*,265*,-181,3.8*
COC(=O)c1ccc(N/C(=N/S(=O)(=O)c2ccccc2)c2ccccc2)cc1,2,-6,110,97,3,0.93
CCC(=O)Nc1ccc2c(c1)C(=O)N(C)C2=O,15,10,90,99,1,1.1
CC(C)CN1C(=O)c2ccc(NC(=O)c3ccco3)cc2C1=O,9,2,100,130*,-34,1.1
O=C(c1ccco1)N1CCN(c2ccc(Cl)cc2)CC1,67,9,97,134*,-37,2.8
C/C(=N\Nc1ncc(Cl)cc1Cl)c1ccc2c(c1)OCO2,7,22,85,119,-22,1.4
O=C1CCCC/C1=C/NCc1ccc(F)cc1,10,16,88,103,-3,1
Cc1cc(OCC(=O)N(C)C2CCCCC2)ccc1Cl,142*,24,83,122,-26,.
CN(C)c1nc(N(C)C)nc(N(C#N)CN2C(=O)c3ccccc3S2(=O)=O)n1,-10,4,101,96,4,0.99
Nc1nc(-c2nc3ccccc3[nH]2)cs1,140*,20,86,140*,-43,4.3*
Cc1ccc(C(=O)N(C)c2nnc(-c3ccncc3)s2)cc1,65,12,92,110,-13,2.4
COc1ccc(C)cc1NC(=O)c1cnc2scc(C)n2c1=O,2,11,91,102,-5,1.1
Cc1cccc(NC(=O)CCSc2ccccn2)c1,16,-7,108,106,-7,1.5
Cc1ccc(-c2cc(C(=O)N3CCCc4ccccc43)no2)cc1,41,10,97,137*,-42,2.6
O=C(NCCCN1CCOCC1)c1ccc(CSc2ccc(Cl)cc2)cc1,-19,-5,111,94,6,1
Cc1[nH]c2c(C)cccc2c1CC(=O)O,-12,5,103,98,0,1.1
Cc1cc(=O)oc2cc(OCC(=O)N3CCCC(C)C3)ccc12 (configuration not stated),7,7,100,98,2,0.64
COc1cccc(CC2(CO)CCN(Cc3ccc4cccc(F)c4n3)CC2)c1,6,0,104,100,-1,0.96
COc1ccccc1CNC(=O)C(C)c1ccc([N+](=O)[O-])cc1 (configuration not stated),1,-5,109,95,4,1.1
Cc1ccc2cc(C#N)c(SCC(=O)NCC3CCCO3)nc2c1 (configuration not stated),-8,13,94,91,10,1.1
Cc1cc(N)n2ncc(-c3ccc(F)cc3)c2n1,84,-15,117,140*,-43,1.7
Cc1ccc2c(c1)C(O)(c1c(C)[nH]c3ccccc13)C(=O)N2 (configuration not stated),-7,-39,134*,103,3,1
Cc1ccccc1C(=O)O/N=C(\N)c1cccc([N+](=O)[O-])c1,89,-21,128,139*,-43,3.2
CC1CN(C(=O)c2ccc(N3CCCCC3)c([N+](=O)[O-])c2)CC(C)O1 (configuration not stated),7,16,92,107,-7,1.2
CC(C)OC(=O)c1cccnc1SCC(=O)N(C)c1ccccc1,-18,6,99,95,6,0.99
SMILES,APP 5'UTR act,STAT3 blocker,STAT3 act,STAT1 activator,STAT1 blocker,NF-kB expr up
CCOc1ccc(NC(=O)CCC(=O)NNC(=O)COc2ccccc2C)cc1,29,6,99,102,-3,1.2
O=[N+]([O-])c1ccc(C2=Nc3cc(Cl)ccc3OC2)cc1,21,15,95,122,-26,1.3
CCOc1ccc(-n2nnnc2-c2nc3ccccc3s2)cc1,123,4,95,140*,-45,1.3
O=C(Nc1ccc(-c2cn3ccccc3n2)cc1)c1ccco1,122,14,92,144*,-50,2.4
CCC(=O)Nc1ccccc1C(=O)OCC(=O)c1ccccc1,76,11,96,138*,-41,2.2
Fc1ccccc1SCc1nnc(-c2ccccc2Br)o1,161*,20,86,112,-15,7.2*
O=C(O)c1cc(N/N=C/c2ccc(OCc3ccccc3)cc2)ccc1Cl,104,-11,111,134*,-37,2.6
CC(C)(C)S(=O)(=O)c1cnc2c(-c3ccsc3)cnn2c1N,85,-15,119,132*,-37,1
Fc1ccccc1N1CCN(c2ncnc3[nH]ncc23)CC1,-3,13,94,109,-9,3.5*
Cc1cc(NC(=O)NC(=O)c2cccc(OC(F)(F)C(F)F)c2)n[nH]1,55,-23,121,132*,-35,1.7
O=C(COc1ccccc1)Nc1ccccc1Cl,70,14,96,132*,-37,1.6
c1coc(CNc2ncnc3c2oc2ccccc23)c1,7,25,79,85,17,1.8
CC(=O)Oc1cc2c(cc1Cl)C(c1cccs1)CC1(CC(C)(C)NC(=S)N1)O2 (configuration not stated),-14,-1,104,100,-2,1
COC(=O)c1cn[nH]c1NC(=S)Nc1ccc(Cl)c(Cl)c1,222*,28,77,145*,-49,0.91
C=CCSc1nnc(NC(=O)c2cn(CC)c3nc(C)ccc3c2=O)s1,-11,13,93,94,3,0.86
COc1ccc(-c2cc(=Nc3c(C)n(C)n(-c4ccccc4)c3=O)c3ccccc3o2)cc1,57,13,89,142*,-44,1.2
Cc1csc2nc(CSc3nc4ccccc4o3)c(Br)n12,132,21,84,146*,-49,2.8
Cc1ccc(C(=O)NCCc2cccs2)cc1,83,81*,36,45,58*,1.8
Cc1nnc(SCC(=O)Nc2nsc(-c3ccc(C(C)(C)C)cc3)n2)s1,147*,0,108,141*,-46,8.6*
CC(C)C(=O)N1CCN(c2ccc(NC(=O)c3ccc([N+](=O)[O-])o3)cc2)CC1,-57,13,95,141*,-46,0.32
Cc1ccc(N=Cc2nc(-c3ccc(C)cc3)oc2O)cc1,-6,11,96,99,2,1.4
COc1ccc(C(c2c[nH]c3ccccc23)c2c[nH]c3ccccc23)cc1O,-3,-107,192*,101,-1,0.95
COc1ccc(CN2C(=O)c3c(c(C)n(C)c3C)C2C(=O)NC2CCC(C)CC2)cc1 (configuration not stated),-16,0,112,97,3,1.2
Cn1c2c(c(=O)n(C)c1=O)C1c3cc(Cl)ccc3OCC1CO2 (configuration not stated),13,0,101,107,-8,1.3
CCC(C(=O)OC)(C(=O)OC)c1ccc([N+](=O)[O-])cc1,1,9,96,98,2,1

# Assay outcomes from PubChem.
